pIC50: −log10 of the molar value.
Experiments:
[1] = system: Rattus norvegicus; test: Effect on in vivo accumulation of 5-HTP was measured in rat limbic system at 48(Micromol/kg) dose; assay type: functional
Method in brief: (§1)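 Rats not pretreated with reserpine received test drug (hydrochloride or hydrobromide salt) sc in the neck region 60 min before death. NSD 1015 decarboxylase inhibitor (100 mg/kg, i.e., 573 μmol/kg, ip) was given 30 min before decapitation. Brain was dissected on ice. Tissue was homogenized in 0.1 M perchloric acid with α-methyl-DOPA internal standard. Analytes were quantified by ion-pair reversed-phase HPLC-electrochemical detection. Values are means ± SEM, n = 3-7 per treated group.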

[2] = system: Rattus norvegicus; test: Effect on in vivo accumulation of dopamine(DA) was measured in rat limbic system at 48(Micromol/kg) dose; assay type: functional
Method in brief: (§2)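 Non-reserpinized rats got the test drug sc in the neck (5 mL/kg) 60 min before death, and NSD 1015 (573 µmol/kg ip) 30 min before death. After decapitation, the limbic system was dissected on ice, frozen and homogenized in 0.1 M perchloric acid with α-methyl-DOPA internal standard. DA was measured by ion-pair reversed-phase HPLC with electrochemical detection. Data are mean ± SEM (controls n=17-19, treated 3-7), analysed by ANOVA/Dunnett.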

[3] = system: Rattus norvegicus; test: Effect on in vivo accumulation of DOPA was measured in rat limbic system at 48(Micromol/kg) dose; assay type: functional; method in brief: as §1
[4] = system: Rattus norvegicus; test: Effect on in vivo accumulation of DOPA was measured in rat corpus striatum at 48(Micromol/kg) dose; assay type: functional; method in brief: as §1
[5] = system: Rattus norvegicus; test: Effect on in vivo accumulation of […] was measured in rat corpus striatum at 48(Micromol/kg) dose; assay type: functional; method in brief: as §1
[6] = system: Rattus norvegicus; test: Effect on in vivo accumulation of 5-HTP was measured in rat corpus striatum at 48(umol/kg) dose; assay type: functional; method in brief: as §1
[7] = system: Rattus norvegicus; test: Effect on in vivo accumulation of 5-HTP was measured in rat limbic system at 50(Micromol/kg) dose; assay type: functional; method in brief: as §1
[8] = system: Rattus norvegicus; test: Effect on in vivo accumulation of 5-HTP was measured in rat corpus striatum at 50(umol/kg) dose; assay type: functional; method in brief: as §1
[9] = system: Rattus norvegicus; test: Effect on in vivo accumulation of dopamine(DA) was measured in rat limbic system at 50(Micromol/kg) dose; assay type: functional; method in brief: as §2
[10] = biological target: T1, 5-hydroxytryptamine receptor 1A (Rattus norvegicus, UniProt P19327); test: (§3) In vitro Inhibitory activity tested at 5-hydroxytryptamine 1A receptor binding site in rat; assay type: functional
T1 sequence (P19327 whole entry): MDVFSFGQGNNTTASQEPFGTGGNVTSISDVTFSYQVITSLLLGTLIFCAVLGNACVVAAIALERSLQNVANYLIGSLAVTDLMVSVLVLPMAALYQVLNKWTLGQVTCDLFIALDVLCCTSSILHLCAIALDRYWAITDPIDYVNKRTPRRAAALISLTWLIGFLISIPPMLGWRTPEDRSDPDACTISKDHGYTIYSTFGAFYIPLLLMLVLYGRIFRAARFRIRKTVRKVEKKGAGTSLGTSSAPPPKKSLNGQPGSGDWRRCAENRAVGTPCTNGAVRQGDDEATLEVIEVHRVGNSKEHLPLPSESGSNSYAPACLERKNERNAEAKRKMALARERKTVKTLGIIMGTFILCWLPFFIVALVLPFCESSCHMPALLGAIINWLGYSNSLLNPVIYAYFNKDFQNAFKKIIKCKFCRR
Method in brief: (§4)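 Competition binding used rat brain membranes washed in 50 mM Tris-HCl pH 7.4, preincubated 10 min at 37 °C to remove 5-HT, and used at 10 mg wet tissue/mL. Assay: 1 nM [3H]-8-OH-DPAT, 3 mM CaCl2, 100 µM pargyline, 15 min at 37 °C, then filtration on PEI-treated filters. Nonspecific binding was set with 10 µM 5-HT. IC50 came from four-parameter logistic regression, mean ± SEM of N experiments.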

[11] = system: Rattus norvegicus; test: Effect on in vivo accumulation of DOPA was measured in rat corpus striatum at 50(Micromol/kg) dose; assay type: functional; method in brief: as §1
[12] = system: Rattus norvegicus; test: Effect on in vivo accumulation of […] was measured in rat corpus striatum at 50(Micromol/kg) dose; assay type: functional; method in brief: as §1
[13] = system: Rattus norvegicus; test: Effect on in vivo accumulation of DOPA was measured in rat limbic system at 50(Micromol/kg) dose; assay type: functional; method in brief: as §1
[14] = system: Rattus norvegicus; test: Effect on in vivo accumulation of dopamine(DA) was measured in rat limbic system at 66(Micromol/kg) dose; assay type: functional; method in brief: as §2
[15] = system: Rattus norvegicus; test: Effect on in vivo accumulation of 5-HTP was measured in rat corpus striatum at 66(umol/kg) dose; assay type: functional; method in brief: as §1
[16] = system: Rattus norvegicus; test: Effect on in vivo accumulation of DOPA was measured in rat corpus striatum at 66(Micromol/kg) dose; assay type: functional; method in brief: as §1
[17] = system: Rattus norvegicus; test: Effect on in vivo accumulation of 5-HTP was measured in rat limbic system at 66(Micromol/kg) dose; assay type: functional; method in brief: as §1
[18] = system: Rattus norvegicus; test: Effect on in vivo accumulation of DOPA was measured in rat limbic system at 66(Micromol/kg) dose; assay type: functional; method in brief: as §1
[19] = system: Rattus norvegicus; test: Effect on in vivo accumulation of […] was measured in rat corpus striatum at 66(Micromol/kg) dose; assay type: functional; method in brief: as §1
[20] = system: Rattus norvegicus; test: Effect on in vivo accumulation of DOPA was measured in rat corpus striatum at 59(Micromol/kg) dose; assay type: functional; method in brief: as §1
[21] = system: Rattus norvegicus; test: Effect on in vivo accumulation of DOPA was measured in rat limbic system at 59(Micromol/kg) dose; assay type: functional; method in brief: as §1
[22] = system: Rattus norvegicus; test: Effect on in vivo accumulation of 5-HTP was measured in rat corpus striatum at 59(umol/kg) dose; assay type: functional; method in brief: as §1
[23] = system: Rattus norvegicus; test: Effect on in vivo accumulation of […] was measured in rat corpus striatum at 59(Micromol/kg) dose; assay type: functional; method in brief: as §1
[24] = system: Rattus norvegicus; test: Effect on in vivo accumulation of dopamine(DA) was measured in rat limbic system at 59(Micromol/kg) dose; assay type: functional; method in brief: as §2
[25] = system: Rattus norvegicus; test: Effect on in vivo accumulation of 5-HTP was measured in rat limbic system at 59(Micromol/kg) dose; assay type: functional; method in brief: as §1
[26] = biological target: T1, 5-hydroxytryptamine receptor 1A; test: as §3; method in brief: as §4

CCCN(CCC)[C@H]1Cc2c(cccc2OC)C[C@@H]1C (racemic)
Activity [1]: 145 ng/g | Activity [2]: 1225 ng/g | Activity [3]: 389 ng/g | Activity [4]: 979 ng/g | Activity [5]: 5833 ng/g | Activity [6]: <61.3 ng/g

CCCN(CCC)[C@H]1Cc2c(O)cccc2C[C@H]1C (racemic) [listing 1 of 2 here]
Activity [7]: 138 ng/g | Activity [8]: <57.8 ng/g | Activity [9]: <678 ng/g | pIC50 [10]: 6.11 | Activity [11]: 1059 ng/g | Activity [12]: <2935 ng/g | Activity [13]: 436 ng/g

CCCN(CCC)[C@H]1Cc2c(cccc2OC)C[C@H]1C (racemic)
Activity [1]: 141 ng/g | Activity [2]: 1342 ng/g | Activity [3]: 414 ng/g | Activity [4]: 1078 ng/g | Activity [5]: 6465 ng/g | Activity [6]: 88.8 ng/g

CCCN(CCC)[C@H]1Cc2c(O)cccc2CC1(C)C (racemic)
Activity [1]: 158 ng/g | Activity [2]: 1125 ng/g | Activity [3]: 362 ng/g | Activity [4]: 982 ng/g | Activity [5]: 5417 ng/g | Activity [6]: 90 ng/g

COc1cccc2c1C[C@H](N)[C@@H](C)C2 (racemic)
Activity [14]: 1243 ng/g | Activity [15]: 90.2 ng/g | Activity [16]: <823 ng/g | Activity [17]: <106 ng/g | Activity [18]: 356 ng/g | Activity [19]: <6863 ng/g

CCCN[C@H]1Cc2c(O)cccc2C[C@@H]1C (racemic)
Activity [20]: 1047 ng/g | Activity [21]: 400 ng/g | Activity [22]: 101 ng/g | Activity [23]: 5877 ng/g | Activity [24]: 1215 ng/g | Activity [25]: 155 ng/g

CCCN[C@H]1Cc2c(O)cccc2C[C@H]1C (racemic)
Activity [20]: <633 ng/g | Activity [21]: <283 ng/g | Activity [22]: 69 ng/g | Activity [23]: 4530 ng/g | Activity [24]: 1058 ng/g | Activity [25]: <98.1 ng/g

CCCN(CCC)[C@H]1Cc2c(O)cccc2C[C@H]1C (racemic) [listing 2 of 2 here]
pIC50 [26]: 6.11

CCCN(CCC)[C@H]1Cc2c(O)cccc2C[C@@H]1C (racemic; form 1)
pIC50 [26]: 6.89

CCCN(CCC)[C@H]1Cc2c(O)cccc2C[C@@H]1C (racemic; form 2)
Activity [7]: <79.3 ng/g | Activity [8]: <27.1 ng/g | Activity [9]: <775 ng/g | Activity [11]: 792 ng/g | Activity [12]: <3871 ng/g | Activity [13]: 348 ng/g | pIC50 [26]: 6.89

Source: ChEMBL document CHEMBL1124127, “Central dopaminergic and 5-hydroxytryptaminergic effects of C3-methylated derivatives of 8-hydroxy-2-(di-n-propylamino)tetralin” (J Med Chem, 1988)
